The record followed here is ChEMBL document CHEMBL6087457, “Discovery of MDI-114215: A Potent and Selective LIMK Inhibitor To Treat Fragile X Syndrome” (J Med Chem, 2025).

pIC50: −log10 of the molar value. Activity calls are given as the source filed them. No cut-off for these calls is given here.

Data set [1] has as its target LIM domain kinase 1 (Mus musculus) (UniProt P53668). Put plainly: Ex vivo inhibition of LIMK in hippocampus of mouse assessed as reduction in p-cofilin level at 3 uM incubated for 30 mins by Western blot analysis. The data set is classed as functional. An outline of the steps: (§1)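 Acute hippocampal slices from P7–9 WT and Fmr1 KO mice, incubated with vehicle (DMSO) or 3 μM LIMK inhibitor. p-Cofilin and total cofilin measured by Western blot and expressed as a p-cofilin/cofilin ratio. n = 2–4 animals per group. Significance by one-way ANOVA with Dunnett's multiple comparisons test.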
For orientation: A western blot detects proteins with antibodies after separation by electrophoresis.

Data set [2] shares this target. Kind of data set: Ex vivo inhibition of LIMK in hippocampus of Fmr1 KO mouse model of FXS assessed as reduction in p-cofilin level at 3 uM incubated for 30 mins by Western blot analysis. The data set is classed as functional. In outline:
as §1

Data set [3] is described as follows: Drug concentration in plasma of CD-1 mouse at 30 mg/kg/day, ip treated daily for 28 days. The data set is classed as ADME, organism-based. Conditions: time 28 day.
Data set [4] addresses T1, Cytochrome P450 1A2 (Homo sapiens, UniProt P05177).
T1 sequence (P05177 whole entry): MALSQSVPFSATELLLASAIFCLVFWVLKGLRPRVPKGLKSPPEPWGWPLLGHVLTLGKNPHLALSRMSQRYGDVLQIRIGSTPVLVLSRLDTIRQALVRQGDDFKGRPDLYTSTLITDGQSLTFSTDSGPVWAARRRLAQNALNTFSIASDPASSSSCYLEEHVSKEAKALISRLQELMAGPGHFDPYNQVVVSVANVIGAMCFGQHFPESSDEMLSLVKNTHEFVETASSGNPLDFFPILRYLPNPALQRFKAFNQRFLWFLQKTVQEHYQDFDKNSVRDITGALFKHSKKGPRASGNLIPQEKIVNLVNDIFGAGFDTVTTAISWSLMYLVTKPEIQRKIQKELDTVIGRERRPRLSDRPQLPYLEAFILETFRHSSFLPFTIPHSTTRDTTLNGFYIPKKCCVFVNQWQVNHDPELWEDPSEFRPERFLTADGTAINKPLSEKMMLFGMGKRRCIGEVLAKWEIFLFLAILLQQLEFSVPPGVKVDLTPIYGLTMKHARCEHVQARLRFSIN
Kind of data set: Inhibition of CYP1A2 (unknown origin). Type of data set: ADME, microsomes, Liver, Microsome.

In data set [5] the target is Cytochrome P450 2C19 (Homo sapiens, UniProt P33261). Kind of data set: Inhibition of CYP2C19 (unknown origin). Type of data set: ADME, microsomes, Liver, Microsome.
Sequence of Cytochrome P450 2C19 (P33261 whole entry): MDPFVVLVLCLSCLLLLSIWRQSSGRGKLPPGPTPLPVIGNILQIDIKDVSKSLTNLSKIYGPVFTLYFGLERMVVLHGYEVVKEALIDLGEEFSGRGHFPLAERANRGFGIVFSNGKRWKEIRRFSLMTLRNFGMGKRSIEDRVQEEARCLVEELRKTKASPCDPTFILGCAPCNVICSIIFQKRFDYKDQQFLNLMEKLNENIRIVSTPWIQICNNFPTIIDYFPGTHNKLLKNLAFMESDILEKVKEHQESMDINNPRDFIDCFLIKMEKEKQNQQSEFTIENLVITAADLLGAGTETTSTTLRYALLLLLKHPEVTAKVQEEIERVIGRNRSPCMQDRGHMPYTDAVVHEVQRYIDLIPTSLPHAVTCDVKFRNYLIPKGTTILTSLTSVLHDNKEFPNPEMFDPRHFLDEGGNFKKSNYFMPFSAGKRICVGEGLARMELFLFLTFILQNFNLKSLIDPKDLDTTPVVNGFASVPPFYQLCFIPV
Data set [6] has as its target Cytochrome P450 2D6 (Homo sapiens, UniProt P10635). Put plainly: Inhibition of CYP2D6 (unknown origin). The data set is classed as ADME, microsomes, Liver, Microsome.
Data set [7] is described as follows: Toxicity in CD-1 mouse assessed as body weight change at 30 mg/kg/day, ip treated daily for 28 days. The following applies: in vivo, 672 h, time 28 day. Type of data set: organism-based. An outline of the steps:
(§2)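 Male CD-1 mice, 6 weeks old at start, dosed with vehicle or 30 mg/kg/day i.p. once daily for 28 days, followed by a 2-week treatment-free recovery. Endpoints: body weight, food consumption, clinical signs, macro- and microscopic pathology, and organ weights (male sexual organs) after […] of dosing and after recovery. Data given as mean ± SEM.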

Data set [8] can be described thus: Toxicity in CD-1 mouse assessed as effect on food consumption at 30 mg/kg/day, ip treated daily for 28 days. The data set is classed as organism-based. The following applies: in vivo, 672 h, time 28 day. In outline: as §2
Data set [9] can be described thus: Toxicity in CD-1 mouse assessed as adverse clinical signs at 30 mg/kg/day, ip treated daily for 28 days. The data set is classed as organism-based. Conditions: in vivo, 672 h, time 28 day. An outline of the steps:
as §2

Data set [10] in a line: Toxicity in CD-1 mouse assessed as adverse macroscopic findings at 30 mg/kg/day, ip treated daily for 28 days. The data set is classed as organism-based. The following applies: in vivo, 672 h, time 28 day. In outline:
as §2

Data set [11] can be described thus: Toxicity in CD-1 mouse assessed as adverse microscopic findings at 30 mg/kg/day, ip treated daily for 28 days. Conditions: in vivo, 672 h, time 28 day. The data set is classed as organism-based. An outline of the steps: as §2
Data set [12] can be described thus: Toxicity in CD-1 mouse assessed as change in epididymis weight at 30 mg/kg/day, ip treated daily for 28 days. Conditions: in vivo, 672 h, time 28 day. The data set is classed as organism-based. In outline:
as §2

Data set [13] in a line: Toxicity in CD-1 mouse assessed as change in prostate weight at 30 mg/kg/day, ip treated daily for 28 days. The following applies: in vivo, 672 h, time 28 day. The data set is classed as organism-based. In outline: as §2
Data set [14] can be described thus: Toxicity in CD-1 mouse assessed as change in testis weight at 30 mg/kg/day, ip treated daily for 28 days. Conditions: in vivo, 672 h, time 28 day. The data set is classed as organism-based. In outline: as §2
Data set [15] in a line: Toxicity in CD-1 mouse assessed as change in seminal vesicle weight at 30 mg/kg/day, ip treated daily for 28 days. The data set is classed as organism-based. Conditions: in vivo, 672 h, time 28 day. In outline: as §2
Data set [16] in a line: Toxicity in CD-1 mouse assessed as inflammatory cell infiltration in epididymis at 30 mg/kg/day, ip treated daily for 28 days measured after 14 days of recovery period. Type of data set: organism-based. Conditions: in vivo, 672 h, time 28 day. In outline: as §2
Data set [17] in a line: Drug concentration in brain of CD-1 mouse at 30 mg/kg/day, ip treated daily for 28 days. Type of data set: ADME, organism-based. The following applies: time 28 day, read-out: Ct.
Data set [18] in a line: Toxicity in CD-1 mouse assessed as drug tolerance at 30 mg/kg/day, ip treated daily for 28 days. The data set is classed as organism-based. Conditions: in vivo, 672 h, time 28 day. An outline of the steps:
as §2

Sequence of LIM domain kinase 1 (Mus musculus) (P53668 whole entry, the tested form may be a part): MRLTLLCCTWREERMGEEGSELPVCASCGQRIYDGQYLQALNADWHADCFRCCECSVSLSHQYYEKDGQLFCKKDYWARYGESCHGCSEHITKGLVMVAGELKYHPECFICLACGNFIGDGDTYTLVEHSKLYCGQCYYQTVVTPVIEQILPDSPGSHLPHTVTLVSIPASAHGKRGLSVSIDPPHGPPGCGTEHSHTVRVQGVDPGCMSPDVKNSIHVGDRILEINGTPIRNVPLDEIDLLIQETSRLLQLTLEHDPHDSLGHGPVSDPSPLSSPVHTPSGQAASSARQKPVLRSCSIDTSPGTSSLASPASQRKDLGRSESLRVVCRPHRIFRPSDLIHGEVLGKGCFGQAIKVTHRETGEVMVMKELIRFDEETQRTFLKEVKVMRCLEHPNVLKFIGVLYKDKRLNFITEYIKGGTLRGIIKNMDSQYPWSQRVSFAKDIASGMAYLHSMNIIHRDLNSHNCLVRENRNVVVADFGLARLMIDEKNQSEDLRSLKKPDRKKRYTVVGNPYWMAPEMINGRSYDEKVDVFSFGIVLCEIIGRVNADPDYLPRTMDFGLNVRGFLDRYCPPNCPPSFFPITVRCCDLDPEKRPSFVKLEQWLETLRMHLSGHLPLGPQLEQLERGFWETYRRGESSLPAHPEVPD
Sequence of Cytochrome P450 2D6 (P10635 whole entry): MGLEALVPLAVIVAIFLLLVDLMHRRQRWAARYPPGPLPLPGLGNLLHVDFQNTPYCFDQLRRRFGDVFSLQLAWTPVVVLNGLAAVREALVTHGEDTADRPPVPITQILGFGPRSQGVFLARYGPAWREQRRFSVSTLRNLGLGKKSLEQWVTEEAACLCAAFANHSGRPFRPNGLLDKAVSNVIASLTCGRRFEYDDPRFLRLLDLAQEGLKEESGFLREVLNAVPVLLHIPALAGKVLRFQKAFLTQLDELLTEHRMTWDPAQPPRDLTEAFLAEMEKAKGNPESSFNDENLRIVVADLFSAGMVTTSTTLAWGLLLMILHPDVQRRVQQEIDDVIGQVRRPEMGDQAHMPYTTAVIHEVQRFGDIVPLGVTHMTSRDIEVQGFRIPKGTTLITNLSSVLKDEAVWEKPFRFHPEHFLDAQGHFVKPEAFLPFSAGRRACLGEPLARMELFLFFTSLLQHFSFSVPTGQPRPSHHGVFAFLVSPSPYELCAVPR

Take `CCn1c(=O)c(-c2ccc(Cl)cc2Cl)cc2cnc(Nc3ccc(N4CCNCC4)c(F)c3)nc21`: the inhibition result in data set [1] and in data set [2] was “Active” each time.

In the case of `Cc1c[nH]c2ncnc(-c3ccc(NC(=O)N(CCO)c4ccccc4)cc3)c12`, the inhibition result in data set [1] and in data set [2] was “Active” each time.

In general, pIC50 refers to −log10 of the IC50, conventionally taken in molar units. For the molecule `O=C(c1ccc(S(=O)(=O)Nc2ccccc2)cc1)N(Cc1ccc(NCCO)cc1)CC1CC1`, the figures for the concentration at 672 h in data set [3] and in data set [17] were 903 nM and 62 nM, respectively. Moreover, the pIC50 was less than 4.60 in [4], 4.96 in data set [5] and less than 4.60 in [6]. Further, the Activity entry in [7], in [8], in [9], in data set [10], in data set [11] and in [12] was “Non-toxic” each time. Besides, the Activity result in data set [13], in data set [14], in data set [15], in data set [16] and in data set [18] was “Non-toxic” in each case.
